# Experimental data: ChEMBL document CHEMBL1152523, “3-Substituted phenylalanines as selective AMPA- and kainate receptor ligands” (Bioorg Med Chem, 2009)
# Calls of active or inactive are those of the source. The rule behind the calls is not given here.
# Biological target: T1, Glutamate receptor ionotropic, kainate 1 (Rattus norvegicus, UniProt P22756)
# Test: Displacement of [3H]SYM2081 from rat recombinant iGluR5-1b expressed in baculovirus-infected insect Sf9 cells
# How it was run: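 Recombinant rat iGluR5(Q)1b expressed in Sf9 insect cells via baculoviral infection; competition binding against [3H]-SYM 2081 radioligand. Values from three independent experiments, expressed as mean ± SEM.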
# T1 sequence (P22756 whole entry): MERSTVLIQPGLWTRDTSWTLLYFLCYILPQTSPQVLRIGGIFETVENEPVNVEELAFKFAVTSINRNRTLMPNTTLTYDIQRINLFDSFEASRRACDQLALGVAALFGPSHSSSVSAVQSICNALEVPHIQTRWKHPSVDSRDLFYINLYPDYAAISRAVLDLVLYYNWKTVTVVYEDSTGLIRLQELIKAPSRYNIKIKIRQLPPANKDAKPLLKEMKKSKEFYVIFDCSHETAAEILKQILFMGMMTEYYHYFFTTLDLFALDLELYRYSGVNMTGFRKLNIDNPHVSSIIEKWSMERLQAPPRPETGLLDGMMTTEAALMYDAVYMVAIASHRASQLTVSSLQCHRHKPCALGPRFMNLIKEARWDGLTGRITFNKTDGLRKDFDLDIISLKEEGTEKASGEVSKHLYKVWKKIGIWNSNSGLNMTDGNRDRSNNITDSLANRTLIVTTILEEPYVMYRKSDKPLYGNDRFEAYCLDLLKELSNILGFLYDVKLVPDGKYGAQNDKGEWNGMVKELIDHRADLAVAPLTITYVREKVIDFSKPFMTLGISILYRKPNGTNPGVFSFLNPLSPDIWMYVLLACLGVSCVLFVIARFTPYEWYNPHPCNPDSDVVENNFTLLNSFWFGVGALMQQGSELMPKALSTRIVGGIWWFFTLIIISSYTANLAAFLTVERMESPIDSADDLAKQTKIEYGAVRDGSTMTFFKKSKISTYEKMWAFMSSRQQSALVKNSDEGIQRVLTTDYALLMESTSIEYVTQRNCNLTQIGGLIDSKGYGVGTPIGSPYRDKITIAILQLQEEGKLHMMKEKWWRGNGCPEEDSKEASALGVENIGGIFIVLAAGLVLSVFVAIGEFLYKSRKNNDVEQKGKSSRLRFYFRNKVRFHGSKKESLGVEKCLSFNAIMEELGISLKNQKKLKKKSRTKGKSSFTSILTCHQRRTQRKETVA
row,Compound,Ki [µM]
1,NC(Cc1cccc(-c2ccc(CC(=O)O)cc2)c1)C(=O)O (stereo not drawn),> 100
2,N[C@@H](Cc1cccc(-c2cccc(C(=O)O)c2)c1)C(=O)O,4.08
3,N[C@H](Cc1cccc(-c2cccc(C(=O)O)c2)c1)C(=O)O,> 1000
4,CC(C)(C)c1onc(OCP(=O)(O)O)c1C[C@H](N)C(=O)O,2.9
5,NC(Cc1cccc(-c2ccccc2C(=O)O)c1)C(=O)O (racemic),> 100
6,NC(Cc1cc(Cl)c(Cl)c(-c2ccc(-c3nnn[nH]3)cc2)c1)C(=O)O (racemic),> 100
7,NC(Cc1cc(Cl)c(Cl)c(-c2ccc(C(=O)O)s2)c1)C(=O)O (racemic),≥ 100
8,NC(Cc1cc(Cl)c(Cl)c(-c2ccccc2-c2nnn[nH]2)c1)C(=O)O (racemic),> 100
9,NC(Cc1cc(Cl)c(Cl)c(-c2cccc(-c3nnn[nH]3)c2)c1)C(=O)O (racemic),≥ 100
10,NC(Cc1cc(Cl)c(Cl)c(-c2ccccc2O)c1)C(=O)O (racemic),> 100
11,NC(Cc1cccc(Cc2ccccc2C(=O)O)c1)C(=O)O (racemic),≥ 100
12,NC(Cc1cc(Cl)c(Cl)c(-c2ccc(C(=O)O)cc2)c1)C(=O)O (racemic),> 100
13,NC(Cc1cc(Cl)c(Cl)c(-c2ccc([N+](=O)[O-])cc2)c1)C(=O)O (racemic),> 100
14,NC(Cc1cc(Cl)c(Cl)c(-c2ccc(O)cc2)c1)C(=O)O (racemic),> 100
15,NC(Cc1cc(Cl)c(Cl)c(-c2cccc(C(=O)O)c2)c1)C(=O)O (racemic),2.8
16,NC(Cc1cccc(-c2ccc(C(=O)O)cc2)c1)C(=O)O (racemic),> 100
17,NC(Cc1cccc(-c2cccc(CC(=O)O)c2)c1)C(=O)O (racemic),≥ 100
18,NC(Cc1cccc(Cc2ccc(C(=O)O)cc2)c1)C(=O)O (racemic),≥ 100
19,NC(Cc1cc(Cl)c(Cl)c(-c2cccc([N+](=O)[O-])c2)c1)C(=O)O (racemic),> 100
20,NC(Cc1cccc(-c2cccc(C(=O)O)c2)c1)C(=O)O (racemic),7.9
21,NC(Cc1cccc(Cc2cccc(C(=O)O)c2)c1)C(=O)O (racemic),50
22,NC(Cc1cc(Cl)c(Cl)c(-c2cccc(O)c2)c1)C(=O)O (racemic),> 100
23,NC(Cc1cc(Cl)c(Cl)c(-c2ccccc2C(=O)O)c1)C(=O)O (racemic),> 100

# Biological target: Glutamate receptor 2 (Rattus norvegicus, UniProt P19491)
# Sequence (P19491 whole entry): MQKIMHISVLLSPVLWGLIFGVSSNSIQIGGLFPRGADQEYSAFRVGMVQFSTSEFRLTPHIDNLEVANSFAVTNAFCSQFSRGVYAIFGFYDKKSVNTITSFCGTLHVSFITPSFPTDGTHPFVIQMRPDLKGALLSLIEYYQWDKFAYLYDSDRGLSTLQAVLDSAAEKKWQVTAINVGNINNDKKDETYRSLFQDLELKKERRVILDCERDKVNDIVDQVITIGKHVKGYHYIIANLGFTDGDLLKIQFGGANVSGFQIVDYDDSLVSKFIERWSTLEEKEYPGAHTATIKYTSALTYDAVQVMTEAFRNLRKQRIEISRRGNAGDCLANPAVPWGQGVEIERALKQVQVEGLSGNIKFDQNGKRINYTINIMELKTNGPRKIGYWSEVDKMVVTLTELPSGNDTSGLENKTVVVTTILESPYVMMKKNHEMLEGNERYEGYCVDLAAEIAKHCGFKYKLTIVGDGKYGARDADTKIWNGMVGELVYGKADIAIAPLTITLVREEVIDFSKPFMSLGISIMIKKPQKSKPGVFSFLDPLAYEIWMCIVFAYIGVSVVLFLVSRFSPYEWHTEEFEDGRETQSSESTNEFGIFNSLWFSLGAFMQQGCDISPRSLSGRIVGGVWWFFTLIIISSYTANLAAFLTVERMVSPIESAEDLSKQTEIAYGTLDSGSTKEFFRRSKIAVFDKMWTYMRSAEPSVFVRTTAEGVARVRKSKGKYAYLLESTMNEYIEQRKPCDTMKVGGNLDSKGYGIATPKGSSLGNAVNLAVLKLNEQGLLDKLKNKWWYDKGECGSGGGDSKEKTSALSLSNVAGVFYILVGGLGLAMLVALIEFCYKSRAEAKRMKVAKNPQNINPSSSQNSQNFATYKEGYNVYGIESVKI
# Test: Displacement of [3H]AMPA from wild type rat GluR2 S1S2 ligand binding core
row,Kd [µM],Compound
1,146,N[C@@H](Cn1ccc(=O)n(Cc2ccccc2C(=O)O)c1=O)C(=O)O

# Species: Rattus norvegicus
# Test: Displacement of [3H]kainic acid from kainate receptor in rat cortical membrane
# Format: cell membranes
# How it was run: (§1)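 Native rat brain membranes prepared per Ransom and Stec. Competition binding with 5 nM [3H]AMPA or 5 nM [3H]KA. Three independent experiments, mean ± SEM.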
row,Compound,Activity
1,N[C@@H](Cn1ccc(=O)n(Cc2ccccc2C(=O)O)c1=O)C(=O)O,inactive
2,NC(Cc1cccc(-c2ccc(CC(=O)O)cc2)c1)C(=O)O (stereo not drawn),inactive
3,N[C@@H](Cc1cccc(-c2cccc(C(=O)O)c2)c1)C(=O)O,inactive
4,N[C@H](Cc1cccc(-c2cccc(C(=O)O)c2)c1)C(=O)O,inactive
5,CC(C)(C)c1onc(OCP(=O)(O)O)c1C[C@H](N)C(=O)O,inactive
6,NC(Cc1cccc(-c2ccccc2C(=O)O)c1)C(=O)O (racemic),inactive
7,NC(Cc1cc(Cl)c(Cl)c(-c2ccc(-c3nnn[nH]3)cc2)c1)C(=O)O (racemic),inactive
8,NC(Cc1cc(Cl)c(Cl)c(-c2ccc(C(=O)O)s2)c1)C(=O)O (racemic),inactive
9,NC(Cc1cc(Cl)c(Cl)c(-c2ccccc2-c2nnn[nH]2)c1)C(=O)O (racemic),inactive
10,NC(Cc1cc(Cl)c(Cl)c(-c2cccc(-c3nnn[nH]3)c2)c1)C(=O)O (racemic),inactive
11,NC(Cc1cc(Cl)c(Cl)c(-c2ccccc2O)c1)C(=O)O (racemic),inactive
12,NC(Cc1cccc(Cc2ccccc2C(=O)O)c1)C(=O)O (racemic),inactive
13,NC(Cc1cc(Cl)c(Cl)c(-c2ccc(C(=O)O)cc2)c1)C(=O)O (racemic),inactive
14,NC(Cc1cc(Cl)c(Cl)c(-c2ccc([N+](=O)[O-])cc2)c1)C(=O)O (racemic),inactive
15,NC(Cc1cc(Cl)c(Cl)c(-c2ccc(O)cc2)c1)C(=O)O (racemic),inactive
16,NC(Cc1cc(Cl)c(Cl)c(-c2cccc(C(=O)O)c2)c1)C(=O)O (racemic),inactive
17,NC(Cc1cccc(-c2ccc(C(=O)O)cc2)c1)C(=O)O (racemic),inactive
18,NC(Cc1cccc(-c2cccc(CC(=O)O)c2)c1)C(=O)O (racemic),inactive
19,NC(Cc1cccc(Cc2ccc(C(=O)O)cc2)c1)C(=O)O (racemic),inactive
20,NC(Cc1cc(Cl)c(Cl)c(-c2cccc([N+](=O)[O-])c2)c1)C(=O)O (racemic),inactive
21,NC(Cc1cccc(-c2cccc(C(=O)O)c2)c1)C(=O)O (racemic),inactive
22,NC(Cc1cccc(Cc2cccc(C(=O)O)c2)c1)C(=O)O (racemic),inactive
23,NC(Cc1cc(Cl)c(Cl)c(-c2cccc(O)c2)c1)C(=O)O (racemic),inactive
24,NC(Cc1cc(Cl)c(Cl)c(-c2ccccc2C(=O)O)c1)C(=O)O (racemic),inactive

# Biological target: Glutamate receptor ionotropic, kainate 2 (Rattus norvegicus) (UniProt P42260)
# Sequence (P42260 whole entry): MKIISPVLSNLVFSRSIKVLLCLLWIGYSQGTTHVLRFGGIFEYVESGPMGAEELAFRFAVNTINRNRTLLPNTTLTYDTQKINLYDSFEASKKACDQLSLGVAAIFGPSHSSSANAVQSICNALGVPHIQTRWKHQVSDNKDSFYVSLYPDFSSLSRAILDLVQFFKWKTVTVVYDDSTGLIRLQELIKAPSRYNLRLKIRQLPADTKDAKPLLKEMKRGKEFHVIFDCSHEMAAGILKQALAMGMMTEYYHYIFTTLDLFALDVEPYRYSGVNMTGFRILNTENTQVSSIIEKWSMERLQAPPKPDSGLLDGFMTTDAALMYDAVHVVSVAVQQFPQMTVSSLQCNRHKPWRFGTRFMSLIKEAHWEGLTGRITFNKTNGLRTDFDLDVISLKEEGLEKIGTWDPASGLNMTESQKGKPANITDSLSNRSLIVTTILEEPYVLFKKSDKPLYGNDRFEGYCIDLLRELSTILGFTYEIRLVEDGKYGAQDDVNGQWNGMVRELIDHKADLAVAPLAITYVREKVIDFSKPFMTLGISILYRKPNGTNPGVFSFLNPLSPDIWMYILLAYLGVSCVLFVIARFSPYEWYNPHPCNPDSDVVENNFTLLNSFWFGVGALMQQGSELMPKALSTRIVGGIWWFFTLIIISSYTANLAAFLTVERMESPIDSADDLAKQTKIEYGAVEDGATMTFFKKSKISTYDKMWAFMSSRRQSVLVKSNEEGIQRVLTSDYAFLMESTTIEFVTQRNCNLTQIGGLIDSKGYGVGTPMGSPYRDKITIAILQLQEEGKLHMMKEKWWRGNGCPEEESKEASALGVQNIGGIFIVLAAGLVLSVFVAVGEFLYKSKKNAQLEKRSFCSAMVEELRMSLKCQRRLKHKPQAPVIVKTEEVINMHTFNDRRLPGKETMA
# Test: Displacement of [3H]SYM2081 from rat recombinant iGluR6 expressed in baculovirus-infected insect Sf9 cells
# How it was run: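 Recombinant rat iGluR6(V,C,R) expressed in baculovirus-infected Sf9 insect cells. Competition binding against [3H]-SYM 2081 radioligand. Three independent experiments, mean ± SEM.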
row,Compound,Activity
1,N[C@@H](Cn1ccc(=O)n(Cc2ccccc2C(=O)O)c1=O)C(=O)O,inactive
2,NC(Cc1cccc(-c2ccc(CC(=O)O)cc2)c1)C(=O)O (stereo not drawn),inactive
3,N[C@@H](Cc1cccc(-c2cccc(C(=O)O)c2)c1)C(=O)O,inactive
4,N[C@H](Cc1cccc(-c2cccc(C(=O)O)c2)c1)C(=O)O,inactive
5,CC(C)(C)c1onc(OCP(=O)(O)O)c1C[C@H](N)C(=O)O,inactive
6,NC(Cc1cccc(-c2ccccc2C(=O)O)c1)C(=O)O (racemic),inactive
7,NC(Cc1cc(Cl)c(Cl)c(-c2ccc(-c3nnn[nH]3)cc2)c1)C(=O)O (racemic),inactive
8,NC(Cc1cc(Cl)c(Cl)c(-c2ccc(C(=O)O)s2)c1)C(=O)O (racemic),inactive
9,NC(Cc1cc(Cl)c(Cl)c(-c2ccccc2-c2nnn[nH]2)c1)C(=O)O (racemic),inactive
10,NC(Cc1cc(Cl)c(Cl)c(-c2cccc(-c3nnn[nH]3)c2)c1)C(=O)O (racemic),inactive
11,NC(Cc1cc(Cl)c(Cl)c(-c2ccccc2O)c1)C(=O)O (racemic),inactive
12,NC(Cc1cccc(Cc2ccccc2C(=O)O)c1)C(=O)O (racemic),inactive
13,NC(Cc1cc(Cl)c(Cl)c(-c2ccc(C(=O)O)cc2)c1)C(=O)O (racemic),inactive
14,NC(Cc1cc(Cl)c(Cl)c(-c2ccc([N+](=O)[O-])cc2)c1)C(=O)O (racemic),inactive
15,NC(Cc1cc(Cl)c(Cl)c(-c2ccc(O)cc2)c1)C(=O)O (racemic),inactive
16,NC(Cc1cc(Cl)c(Cl)c(-c2cccc(C(=O)O)c2)c1)C(=O)O (racemic),inactive
17,NC(Cc1cccc(-c2ccc(C(=O)O)cc2)c1)C(=O)O (racemic),inactive
18,NC(Cc1cccc(-c2cccc(CC(=O)O)c2)c1)C(=O)O (racemic),inactive
19,NC(Cc1cccc(Cc2ccc(C(=O)O)cc2)c1)C(=O)O (racemic),inactive
20,NC(Cc1cc(Cl)c(Cl)c(-c2cccc([N+](=O)[O-])c2)c1)C(=O)O (racemic),inactive
21,NC(Cc1cccc(-c2cccc(C(=O)O)c2)c1)C(=O)O (racemic),inactive
22,NC(Cc1cccc(Cc2cccc(C(=O)O)c2)c1)C(=O)O (racemic),inactive
23,NC(Cc1cc(Cl)c(Cl)c(-c2cccc(O)c2)c1)C(=O)O (racemic),inactive
24,NC(Cc1cc(Cl)c(Cl)c(-c2ccccc2C(=O)O)c1)C(=O)O (racemic),inactive

# Biological target: Glutamate NMDA receptor (Rattus norvegicus) (UniProt P35439+Q00959+Q00960+Q00961+Q62645+Q8VHN2+Q9R1M7)
# Test: Displacement of [3H]CGP39653 from NMDA receptor in rat cortical membrane
# Format: cell membranes
# How it was run: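 Rat brain membranes prepared per Ransom and Stec. Binding at the NMDA site measured with 2 nM [3H]CGP 39653. Three independent experiments, mean ± SEM.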
row,Compound,Activity
1,N[C@@H](Cn1ccc(=O)n(Cc2ccccc2C(=O)O)c1=O)C(=O)O,inactive
2,NC(Cc1cccc(-c2ccc(CC(=O)O)cc2)c1)C(=O)O (stereo not drawn),inactive
3,N[C@@H](Cc1cccc(-c2cccc(C(=O)O)c2)c1)C(=O)O,inactive
4,N[C@H](Cc1cccc(-c2cccc(C(=O)O)c2)c1)C(=O)O,inactive
5,CC(C)(C)c1onc(OCP(=O)(O)O)c1C[C@H](N)C(=O)O,inactive
6,NC(Cc1cccc(-c2ccccc2C(=O)O)c1)C(=O)O (racemic),inactive
7,NC(Cc1cc(Cl)c(Cl)c(-c2ccc(-c3nnn[nH]3)cc2)c1)C(=O)O (racemic),inactive
8,NC(Cc1cc(Cl)c(Cl)c(-c2ccc(C(=O)O)s2)c1)C(=O)O (racemic),inactive
9,NC(Cc1cc(Cl)c(Cl)c(-c2ccccc2-c2nnn[nH]2)c1)C(=O)O (racemic),inactive
10,NC(Cc1cc(Cl)c(Cl)c(-c2cccc(-c3nnn[nH]3)c2)c1)C(=O)O (racemic),inactive
11,NC(Cc1cc(Cl)c(Cl)c(-c2ccccc2O)c1)C(=O)O (racemic),inactive
12,NC(Cc1cccc(Cc2ccccc2C(=O)O)c1)C(=O)O (racemic),inactive
13,NC(Cc1cc(Cl)c(Cl)c(-c2ccc(C(=O)O)cc2)c1)C(=O)O (racemic),inactive
14,NC(Cc1cc(Cl)c(Cl)c(-c2ccc([N+](=O)[O-])cc2)c1)C(=O)O (racemic),inactive
15,NC(Cc1cc(Cl)c(Cl)c(-c2ccc(O)cc2)c1)C(=O)O (racemic),inactive
16,NC(Cc1cc(Cl)c(Cl)c(-c2cccc(C(=O)O)c2)c1)C(=O)O (racemic),inactive
17,NC(Cc1cccc(-c2ccc(C(=O)O)cc2)c1)C(=O)O (racemic),inactive
18,NC(Cc1cccc(-c2cccc(CC(=O)O)c2)c1)C(=O)O (racemic),inactive
19,NC(Cc1cccc(Cc2ccc(C(=O)O)cc2)c1)C(=O)O (racemic),inactive
20,NC(Cc1cc(Cl)c(Cl)c(-c2cccc([N+](=O)[O-])c2)c1)C(=O)O (racemic),inactive
21,NC(Cc1cccc(-c2cccc(C(=O)O)c2)c1)C(=O)O (racemic),inactive
22,NC(Cc1cccc(Cc2cccc(C(=O)O)c2)c1)C(=O)O (racemic),inactive
23,NC(Cc1cc(Cl)c(Cl)c(-c2cccc(O)c2)c1)C(=O)O (racemic),inactive
24,NC(Cc1cc(Cl)c(Cl)c(-c2ccccc2C(=O)O)c1)C(=O)O (racemic),inactive

# Biological target: not listed separately
# Test: Displacement of [3H]AMPA from AMPA receptor in rat cortical membrane
# Format: cell membranes
# How it was run: as §1
row,Compound,IC50 [µM]
1,NC(Cc1cccc(-c2ccc(CC(=O)O)cc2)c1)C(=O)O (stereo not drawn),> 100
2,CC(C)(C)c1onc(OCP(=O)(O)O)c1C[C@H](N)C(=O)O,16
3,NC(Cc1cccc(-c2ccccc2C(=O)O)c1)C(=O)O (racemic),> 100
4,NC(Cc1cc(Cl)c(Cl)c(-c2ccc(-c3nnn[nH]3)cc2)c1)C(=O)O (racemic),> 100
5,NC(Cc1cc(Cl)c(Cl)c(-c2ccc(C(=O)O)s2)c1)C(=O)O (racemic),61
6,NC(Cc1cc(Cl)c(Cl)c(-c2ccccc2-c2nnn[nH]2)c1)C(=O)O (racemic),> 100
7,NC(Cc1cc(Cl)c(Cl)c(-c2cccc(-c3nnn[nH]3)c2)c1)C(=O)O (racemic),> 100
8,NC(Cc1cc(Cl)c(Cl)c(-c2ccccc2O)c1)C(=O)O (racemic),85
9,NC(Cc1cccc(Cc2ccccc2C(=O)O)c1)C(=O)O (racemic),> 100
10,NC(Cc1cc(Cl)c(Cl)c(-c2ccc(C(=O)O)cc2)c1)C(=O)O (racemic),42
11,NC(Cc1cc(Cl)c(Cl)c(-c2ccc([N+](=O)[O-])cc2)c1)C(=O)O (racemic),> 100
12,NC(Cc1cc(Cl)c(Cl)c(-c2ccc(O)cc2)c1)C(=O)O (racemic),33
13,NC(Cc1cc(Cl)c(Cl)c(-c2cccc(C(=O)O)c2)c1)C(=O)O (racemic),> 100
14,NC(Cc1cccc(-c2ccc(C(=O)O)cc2)c1)C(=O)O (racemic),41
15,NC(Cc1cccc(-c2cccc(CC(=O)O)c2)c1)C(=O)O (racemic),> 100
16,NC(Cc1cccc(Cc2ccc(C(=O)O)cc2)c1)C(=O)O (racemic),> 100
17,NC(Cc1cc(Cl)c(Cl)c(-c2cccc([N+](=O)[O-])c2)c1)C(=O)O (racemic),> 100
18,NC(Cc1cccc(-c2cccc(C(=O)O)c2)c1)C(=O)O (racemic),> 100
19,NC(Cc1cccc(Cc2cccc(C(=O)O)c2)c1)C(=O)O (racemic),> 100
20,NC(Cc1cc(Cl)c(Cl)c(-c2cccc(O)c2)c1)C(=O)O (racemic),4.6
21,NC(Cc1cc(Cl)c(Cl)c(-c2ccccc2C(=O)O)c1)C(=O)O (racemic),> 100

# Biological target: T1, Glutamate receptor ionotropic, kainate 1
# Test: Displacement of [3H]S-glutamate from rat GluR5 S1S2 ligand binding core expressed in Escherichia coli (DE3)
row,Kd [µM],Compound
1,3.94,N[C@@H](Cn1ccc(=O)n(Cc2ccccc2C(=O)O)c1=O)C(=O)O
